# Assay results reported in ChEMBL document CHEMBL2062472, “N-(2-oxo-3-oxetanyl)carbamic acid esters as N-acylethanolamine acid amidase inhibitors: synthesis and structure-activity and structure-property relationships” (J Med Chem, 2012).
# How the values were obtained:
# [1] = Apparent Half life of the compound in 0.01 M phosphate-buffered saline at pH 7.4; type: physicochemical; conditions: read-out: t1/2(app)
# In short: (§1)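 Compound (from DMSO stock; 1% DMSO final) incubated at 1–100 μM final at 37 °C with shaking, ionic strength 0.15 M, in 0.01 M PBS pH 7.4 or 0.01 M phosphate buffer pH 5.0. Aliquots taken over time were analysed by RP-HPLC. Apparent t1/2 came from pseudo-first-order rate constants (linear regression of log[compound] vs time), reported as mean ± SD of three experiments.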
# [2] = Apparent Half life of the compound in 0.01 M phosphate buffer at pH 5; type: physicochemical; conditions: read-out: t1/2(app); in short: as §1
# [3] = target: Albumin (Bos taurus, UniProt P02769); experiment: Apparent half life of the compound in bovine serum albumin in phosphate-buffered saline at pH 7.4; type: ADME; conditions: cattle, read-out: t1/2(app)
# Sequence of Albumin (P02769 whole entry): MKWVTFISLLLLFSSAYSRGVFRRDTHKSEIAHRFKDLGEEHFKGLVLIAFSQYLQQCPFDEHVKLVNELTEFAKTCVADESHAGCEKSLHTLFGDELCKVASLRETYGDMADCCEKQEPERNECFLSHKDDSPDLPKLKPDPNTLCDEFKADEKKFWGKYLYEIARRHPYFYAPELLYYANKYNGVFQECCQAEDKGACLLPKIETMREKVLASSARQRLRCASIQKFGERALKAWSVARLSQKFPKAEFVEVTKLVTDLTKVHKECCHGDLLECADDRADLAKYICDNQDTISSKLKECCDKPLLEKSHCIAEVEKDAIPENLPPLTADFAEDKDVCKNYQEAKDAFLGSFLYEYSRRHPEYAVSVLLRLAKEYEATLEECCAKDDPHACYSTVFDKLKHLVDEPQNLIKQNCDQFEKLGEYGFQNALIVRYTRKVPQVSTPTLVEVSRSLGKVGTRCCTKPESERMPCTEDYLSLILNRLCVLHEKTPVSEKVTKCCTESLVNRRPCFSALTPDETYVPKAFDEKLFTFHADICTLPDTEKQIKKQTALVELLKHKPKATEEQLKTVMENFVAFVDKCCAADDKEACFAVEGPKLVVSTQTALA
# In short: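 Compound incubated at 5–100 μM final (1% DMSO) at 37 °C in 20 mg/mL bovine serum albumin in PBS pH 7.4. Aliquots were quenched with 2 volumes of CH3CN, centrifuged, and analysed by RP-HPLC. Apparent t1/2 came from pseudo-first-order regression of log[compound] vs time.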
# [4] = Apparent half life of the compound in rat plasma by HPLC analysis; type: ADME, cell-free; conditions: read-out: t1/2(app) (converted)
# In short: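 Pooled heparinized plasma from male Wistar rats was diluted to 80% (v/v) with PBS pH 7.4. Compound was added at 5–100 μM final (1% DMSO) and incubated at 37 °C with shaking. Aliquots were quenched with 2 volumes of CH3CN, centrifuged, and analysed by RP-HPLC. t1/2 came from log[compound]-vs-time regression, as mean ± SD of three experiments.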
# [5] = Apparent Half life of the compound in 0.01 M phosphate buffer at pH 5 in presence of 3 mM DTT; conditions: read-out: t1/2(app)
# [6] = Drug degradation in 0.01 M phosphate-buffered saline at pH 7.4 assessed as N-acylated L-serine product formation by HPLC-UV-MS analysis; type: physicochemical; conditions: buffer
# In short: (§2)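 Compound incubated at 37 °C in 0.01 M phosphate buffer pH 5.0 or 0.01 M PBS pH 7.4 (μ = 0.15 M; 1% DMSO) for up to 3 days. Degradation products were followed by RP-HPLC-UV and ESI-MS on a C18 column with acetonitrile/10 mM ammonium acetate (pH 7.0) mobile phase. Products were quantified against calibration curves of pure standards.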
# [7] = Drug degradation in 0.01 M phosphate buffer at pH 5 assessed as N-acylated L-serine product formation by HPLC-UV-MS analysis; type: physicochemical; in short: as §2
# [8] = target: T1, N-acylethanolamine-hydrolyzing acid amidase (Rattus norvegicus, UniProt Q5KTC7); experiment: Inhibition of rat recombinant NAAA expressed in HEK293 cells using heptadecenoylethanolamide as substrate after 30 mins by LC/MS analysis; type: cell-based
# T1 sequence (Q5KTC7 whole entry): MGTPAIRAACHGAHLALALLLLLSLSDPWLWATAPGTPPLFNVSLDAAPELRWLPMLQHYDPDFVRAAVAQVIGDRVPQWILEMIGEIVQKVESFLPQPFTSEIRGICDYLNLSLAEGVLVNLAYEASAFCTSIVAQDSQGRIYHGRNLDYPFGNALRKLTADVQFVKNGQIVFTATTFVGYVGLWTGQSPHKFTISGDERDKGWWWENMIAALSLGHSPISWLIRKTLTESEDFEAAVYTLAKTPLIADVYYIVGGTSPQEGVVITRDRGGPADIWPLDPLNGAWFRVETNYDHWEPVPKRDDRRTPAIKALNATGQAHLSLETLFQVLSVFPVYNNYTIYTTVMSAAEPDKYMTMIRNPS
# In short: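 Recombinant rat NAAA incubated 30 min at 37 °C in 50 mM sodium hydrogen phosphate buffer pH 5.0 containing 0.1% Triton X-100, 3 mM DTT and heptadecenoylethanolamide substrate (50 mM as printed). The reaction was stopped with cold methanol containing 1 nmol heptadecanoic acid. Product was measured by LC/MS with negative ESI, selected ion monitoring at m/z 267.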
# [9] = Drug degradation in 0.01 M phosphate buffer at pH 5 assessed as N-(2-Naphthoyl)-L-serine product formation at > 2 hrs by HPLC-UV-MS analysis; type: physicochemical; conditions: pH 5, 2 h; in short: as §2
# [10] = Drug degradation in 0.01 M phosphate buffer at pH 5 assessed as 2-Naphtholic acid product formation at > 2 hrs by HPLC-UV-MS analysis; type: physicochemical; conditions: pH 5, 2 h; in short: as §2
# [11] = Drug degradation in 0.01 M phosphate-buffered saline at pH 7.4 assessed as N-(2-Naphthoyl)-L-serine product formation by HPLC-UV-MS analysis; type: physicochemical; conditions: buffer; in short: as §2
# [12] = Drug degradation in 0.01 M phosphate-buffered saline at pH 7.4 assessed as 2-naphtholic acid product formation after 24 hrs by HPLC-UV-MS analysis; type: physicochemical; conditions: buffer, pH 7.4, 24 h; in short: as §2
# [13] = Drug degradation in 0.01 M phosphate buffer at pH 5 assessed as O-(2-naphthoyl)-L-serine product formation by HPLC-UV-MS analysis; type: physicochemical; in short: as §2
# [14] = Drug degradation in 0.01 M phosphate buffer at pH 5 assessed as time required for N-(2-Naphthoyl)-L-serine product formation by HPLC-UV-MS analysis; type: physicochemical; in short: as §2
# [15] = Drug degradation in 0.01 M phosphate buffer at pH 5 assessed as time required for O-(2-naphthoyl)-L-serine product formation by HPLC-UV-MS analysis; type: physicochemical; in short: as §2
# [16] = Apparent half life of the compound in 50% v/v rat plasma by HPLC analysis; type: ADME, cell-free; conditions: 50% v/v plasma, read-out: t1/2(app)
# In short: (§3)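 Rat or human plasma at 50% (v/v) was preincubated with BNPP, eserine, PMSF, EDTA or vehicle, then compound was added and kept at 37 °C. Aliquots taken at regular time points were quenched with 2 volumes of CH3CN, centrifuged, and analysed by RP-HPLC. Apparent t1/2 came from log[compound]-vs-time regression.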
# [17] = Apparent half life of the compound in 50% v/v rat plasma by HPLC analysis in presence of EDTA; type: ADME, cell-free; conditions: 50% v/v plasma, with EDTA, read-out: t1/2(app); in short: as §3
# [18] = Apparent half life of the compound in 50% v/v rat plasma by HPLC analysis in presence of BNPP; type: ADME, cell-free; conditions: 50% v/v plasma, with BNPP, read-out: t1/2(app); in short: as §3
# [19] = Apparent half life of the compound in 50% v/v rat plasma by HPLC analysis in presence of eserine; type: ADME, cell-free; conditions: 50% v/v plasma, with eserine, read-out: t1/2(app); in short: as §3
# [20] = Apparent half life of the compound in 50% v/v rat plasma by HPLC analysis in presence of PMSF; type: ADME, cell-free; conditions: 50% v/v plasma, with PMSF, read-out: t1/2(app); in short: as §3
# [21] = Apparent half life of the compound in 50% v/v human plasma by HPLC analysis; type: ADME, cell-free; conditions: 50% v/v plasma, read-out: t1/2(app); in short: as §3
# [22] = Apparent half life of the compound in 50% v/v human plasma by HPLC analysis in presence of EDTA; type: ADME, cell-free; conditions: 50% v/v plasma, with EDTA, read-out: t1/2(app); in short: as §3
# [23] = Apparent half life of the compound in 50% v/v human plasma by HPLC analysis in presence of BNPP; type: ADME, cell-free; conditions: 50% v/v plasma, with BNPP, read-out: t1/2(app); in short: as §3
# [24] = Apparent half life of the compound in 50% v/v human plasma by HPLC analysis in presence of eserine; type: ADME, cell-free; conditions: 50% v/v plasma, with eserine, read-out: t1/2(app); in short: as §3
# [25] = Apparent half life of the compound in 50% v/v human plasma by HPLC analysis in presence of PMSF; type: ADME, cell-free; conditions: 50% v/v plasma, with PMSF, read-out: t1/2(app); in short: as §3
Structure (SMILES),half-life [1] [min],half-life [2] [min],half-life [3] [min],half-life [4] [min],half-life [5] [min],Drug degradation [6],Drug degradation [7],IC50 [8] [nM],further results
O=C(N[C@H]1COC1=O)OCc1ccccc1,26.7,39.2,1.2,< 0.167,30.5,–,–,–,–
O=C(N[C@H]1COC1=O)c1ccc(-c2ccccc2)cc1,12.6,28.4,3.3,0.533,20.9,Active,Active,–,–
C[C@@H]1OC(=O)[C@@H]1NC(=O)OCCCCCc1ccccc1,110,194,11.4,< 0.167,134,–,–,130,–
O=C1OCC1CCCCc1ccccc1 (centres undefined),93.5,115,15.1,0.233,114,–,–,–,–
C[C@H]1OC(=O)[C@@H]1NC(=O)OC(C)(C)C,–,–,–,–,–,–,–,4900,–
COc1ccc2cc(C(=O)N[C@H]3COC3=O)ccc2c1,8.2,18.1,< 1,0.483,19.1,Active,Active,–,–
O=C(N[C@H]1COC1=O)c1ccc(C(=O)Oc2ccccc2)cc1,9.8,23.7,2.7,< 0.167,19.5,Active,Active,–,–
C[C@H]1OC(=O)[C@H]1NC(=O)CCc1ccccc1,73.8,135,16,< 0.167,100,Active,Active,–,–
O=C(CCc1ccccc1)N[C@H]1COC1=O,18,23.1,7,< 0.167,19,Active,Active,–,–
O=C(N[C@@H]1COC1=O)OCc1ccccc1,–,–,–,–,–,–,–,700,–
C[C@H]1OC(=O)[C@H]1NC(=O)OC(C)(C)C,143,217,121,0.217,149,–,–,> 80000,–
O=C(NCc1ccccc1)N[C@H]1COC1=O,3.3,29.7,4.6,< 0.167,25.1,–,–,15000,–
C[C@H]1OC(=O)[C@H]1NC(=O)OCc1ccccc1,–,–,–,–,–,–,–,10000,–
O=C(N[C@H]1COC1=O)c1ccc2ccccc2c1,9.8,19,< 1,< 0.167,15.9,Active,Active,–,Drug degradation [9]: Active; Drug degradation [10]: Active; Drug degradation [11]: Active; Drug degradation [12]: Active; Drug degradation [13]: Active; Time [14]: <= 2 hr; Time [15]: <= 2 hr
O=C(NC1CCC1)OCc1ccccc1 [CYCLOBUTYLCARBAMIC ACID BENZYL ESTER],–,–,–,–,–,–,–,> 100000,–
O=C(NC1CCC1=O)OCc1ccccc1 (racemic),–,–,–,–,–,–,–,> 100000,–
C[C@@H]1OC(=O)[C@@H]1NC(=O)OC(C)(C)C,122,241,129,0.183,147,–,–,220,half-life [16]: 0.53 min; half-life [17]: 0.34 min; half-life [18]: 3.29 min; half-life [19]: 4.19 min; half-life [20]: 7.13 min; half-life [21]: 2.99 min; half-life [22]: 32 min; half-life [23]: 4.7 min; half-life [24]: 13.8 min; half-life [25]: 11.5 min
CC(C)(C)OC(=O)N[C@H]1COC1=O,33.7,43.4,19.6,< 0.167,39,–,–,580,–
CC(C)(C)OC(=O)N[C@@H]1COC1=O,–,–,–,–,–,–,–,500,–
C[C@@H]1OC(=O)[C@H]1NC(=O)OC(C)(C)C,80.7,93.8,87.7,< 0.167,80.4,–,–,190,–
O=C(N[C@H](CO)C(=O)O)OCc1ccccc1,–,–,–,–,–,–,–,> 100000,–
CCOC(=O)c1ccc2cc(C(=O)N[C@H]3COC3=O)ccc2c1,12.1,25.1,3.2,1.25,20.9,Active,Active,–,–
O=C(N[C@H]1COC1=O)c1ccc(OCc2ccccc2)cc1,13.4,23.2,5.8,1.08,18.8,Active,Active,–,–
O=C(N[C@@H](CO)C(=O)O)OCc1ccccc1,–,–,–,–,–,–,–,> 100000,–
C[C@@H]1OC(=O)[C@@H]1NC(=O)OCc1ccccc1,108,185,5.1,< 0.167,127,–,–,1000,–
O=C(NCc1ccccc1)N[C@@H]1COC1=O,–,–,–,–,–,–,–,49200,–
